# KCNQ1 act = potentiators or activators of KCNQ1 channel, primary screen, cell-based, thallium flux, high-throughput. 310,000 tested, 0.35% active. CHO-K1 KCNQ1, thallium flux FluxOR fluorescence; hits give high values. B-score at 10 µM. AID 2648, 2010;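 active = fluorescence ratio B-score, a plate-corrected score, at least three library SD, with initial intensity B-score within 5 SD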
#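 Assay system: CHO-K1 cells stably expressing KCNQ1; Medium: assay buffer with matched DMSO; Also added: K+/Tl+ depolarizing stimulus; Dosing: single dose; Timing: dye 90 min, compound 20 min, room temperature; Measured by: kinetic FluxOR thallium fluorescence, 10-s 1-Hz baseline, 110-s post-stimulus read; Read-out: peak-minus-minimum fluorescence over initial fluorescence, negative-control normalized, B-scored.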
# hERG protect = hERG rescue from dofetilide block, primary screen, cell-based, CHO-hERG, FluxOR thallium flux, dofetilide IC70. activation (rescue from dofetilide block), less the hit threshold, % at 10 µM. dofetilide IC70 present. 310,000 tested, 0.51% active. Voltage-gated inwardly rectifying potassium channel KCNH2 (Homo sapiens), Q12809;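 active = activation above the mean of controls blocked by dofetilide plus 5 SD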;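 also: thallium influx through hERG after potassium depolarization seen as dye fluorescence rise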
# Kir21 inh = inhibitors of mouse Kir2.1 inward-rectifier potassium channel; Inward rectifier potassium channel 2 (Mus musculus), P35561; HEK293-Kir2.1, FluxOR thallium flux fluorescence; hits give low values; B-score at 10 µM; 310,000 tested, 0.85% active; AID 1672, 2009;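 active = fluorescence ratio B-score at or below minus 3 SD of library scores, with starting-brightness B-score within 2 SD, cut at about -4.2 in these data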;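 also: channel flux triggered by added potassium and thallium sulfate stimulus; B-score of peak minus minimum fluorescence over baseline after thallium stimulus; more negative B-score means stronger Kir2.1 block with less thallium influx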
# Target sequence (P35561 whole entry, looked up): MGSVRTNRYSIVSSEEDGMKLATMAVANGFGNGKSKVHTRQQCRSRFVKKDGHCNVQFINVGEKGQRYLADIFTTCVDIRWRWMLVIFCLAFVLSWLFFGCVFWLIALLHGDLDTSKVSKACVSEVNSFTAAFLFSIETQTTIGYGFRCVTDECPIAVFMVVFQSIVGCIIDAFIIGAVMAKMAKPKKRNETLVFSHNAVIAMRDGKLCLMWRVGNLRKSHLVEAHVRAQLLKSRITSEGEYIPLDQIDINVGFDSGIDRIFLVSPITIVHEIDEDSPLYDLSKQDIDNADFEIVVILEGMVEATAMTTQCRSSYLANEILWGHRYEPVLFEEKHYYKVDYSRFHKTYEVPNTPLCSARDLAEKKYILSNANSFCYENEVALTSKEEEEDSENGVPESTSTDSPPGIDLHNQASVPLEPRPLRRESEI
# KCNK3 block = human KCNK3 channel inhibitors, primary screen, CHO cells, FluxOR thallium flux, B-score; Potassium channel subfamily K member 3 (Homo sapiens), O14649; 340,000 tested, 0.84% active; FluxOR fluorescence; hits give low values; AID 602410, 2012; B-score at 10 µM;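 active = B-score under library mean minus 4 SD, starting fluorescence ratio at most library mean plus 5 SD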;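 also: more negative B-score means stronger inhibition of thallium flux through KCNK3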
# KCNQ1 block = inhibitors of human KCNQ1 channel, primary screen, cell-based, thallium flux, high-throughput; Potassium voltage-gated channel subfamily KQT member 1 (Homo sapiens), P51787; CHO-K1 KCNQ1, FluxOR thallium flux fluorescence; hits give high values; B-score at 10 µM; 310,000 tested, 1.3% active; AID 2642, 2010;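 active = compounds whose thallium flux B-score, printed positive for inhibition, exceeds three library SD while starting fluorescence stays within three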;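 also: channel opened by potassium depolarization with thallium stimulus after 20 min compound exposure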
# KCNK9 inh = KCNK9 potassium channel inhibitors, primary screen, HEK293 cells, thallium flux. FluxOR thallium flux fluorescence; hits give low values. AID 488922, 2010. B-score at 10 µM. Potassium channel subfamily K member 9 (Homo sapiens), Q9NPC2. 310,000 tested, 1.2% active;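 active = ratio B-score over 3 SD below the library mean, with starting fluorescence within 5 SD of its mean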;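 also: negative B-score means less thallium flux so channel inhibition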
# Starred values were filed as active, the others as inactive; i = inactive; x = no result given. An excerpt weighted towards active compounds, which were near 3.7% of everything screened.
SMILES,KCNQ1 act,hERG protect,Kir21 inh,KCNK3 block,KCNQ1 block,KCNK9 inh
O=C(NC(=S)NNC(=O)c1ccc(Cl)cc1Cl)c1cccnc1,i,-8.6,0.01,i,i,i
CCCCOC(=O)CSc1nc2c(cc1C#N)C(=O)CC(C)(C)C2,i,-5.8,-0.22,i,i,-8.07*
COc1ccc(S(=O)(=O)Nc2ccc(O)c3ccccc23)cc1,i,5.1*,-2.21,i,i,i
Cc1c(N=Cc2cc(Br)cc(Br)c2O)cccc1C(=O)O,10*,-24.7,2.55,i,i,i
Cc1ccc(C23CC4CC(CC(NC(=O)NCCN(C)C)(C4)C2)C3)cc1,i,-5.9,-4.35*,i,i,i
COCCN1C(=O)C(CC(=O)Nc2ccc(C(C)=O)cc2)SC1=Nc1ccccc1 (centres undefined),i,-21.4,-1.44,i,i,i
Cc1cccc(N2CCN(C(=O)c3cc(S(=O)(=O)N4CCOCC4)cn3C)CC2C)c1 (centres undefined),i,-6.7,0.18,i,i,i
Cc1ccc(C(=O)NNC(=O)C2CCN(c3nccc(C)n3)CC2)cc1,i,-0.6,0.09,i,i,i
Cc1ccnc(N2CCC(C(=O)NCc3ccccc3F)CC2)n1,i,-0.5,2.03,i,i,i
Cc1ccc(O)c(C(=O)CC(=O)c2ccc(Cl)cc2)c1,i,5.7*,0.13,i,i,i
COc1ccc(-c2nn(-c3ccccc3)cc2CNCCN2CCOC2=O)c(F)c1,i,-11.5,0.82,i,i,i
CN(C(=O)c1ccc(NC(=O)Cc2cccc(NC(=O)C3CCN(C(=O)C4CCCC4)CC3)c2)cc1)C1CC1,x,x,x,i,x,x
O=C(COC(=O)C1CCC(=O)N1)Nc1ccc(Oc2ccccc2)cc1 (centres undefined),i,33.3*,0,i,i,i
COc1cccc(C(=O)N[C@@H](C)C(=O)N2CCC3(CC2)NCCc2[nH]cnc23)c1,i,-4.8,0.06,i,i,i
Cc1ccc(NC(=O)CSc2ncc3ccccn23)cc1C,i,5.9*,-2.05,i,i,i
Cc1cc(OCC(O)CNC(C)c2ccccc2)ccc1C(C)C (centres undefined),i,-7.1,-10.1*,i,i,i
CCN1CCN(CCNC(=O)c2ccc(/C=C3\Sc4ccccc4N(Cc4ccccc4F)C3=O)cc2)CC1,i,-31.2,-4.71*,i,7*,i
CCOC(=O)c1c(C)[nH]c(C(=O)N/N=C\c2ccccc2O)c1C,i,-5.2,0.34,i,i,i
C/C(=N\Nc1ncnc2sc(C)c(C)c12)c1ccccn1,i,-44.2,-2,i,11*,i
S=C(Nc1ccc(Br)cc1)N1CCn2cccc2C1c1cccnc1 (centres undefined),22*,-15.6,1.38,i,i,i
CS(=O)(=O)N(CC(=O)Nc1ccccc1C(=O)NCc1ccco1)c1ccccc1F,i,-19.2,-0.03,i,i,i
COc1cccc(NC(=O)c2ccccc2-c2ccccc2)c1,i,-4.0,-4.22*,i,i,i
Cc1ccc(CC(=O)NC2CCSC2=O)cc1 (centres undefined),i,-11.2,-0.03,i,i,i
CCNC(=O)c1sc(-c2ccccc2)nc1C,i,-5.9,1.17,i,i,i
O=C(COC(=O)c1ccc2c(c1)OCO2)Nc1nc(-c2ccccc2)cs1,i,-1.4,0.94,i,i,i
SMILES,KCNQ1 act,hERG protect,Kir21 inh,KCNK3 block,KCNQ1 block,KCNK9 inh
CCc1nc2ccccc2n1CCc1ccccc1,i,-5.2,-2.66,i,i,i
CCOC(=O)c1ccc2c(c1)n(CC)c(/C=C/Nc1ccccc1)[n+]2CC,i,-24.9,-0.22,i,13*,i
COc1ccc(C2(C)CC(C)(C)Nc3ccccc32)cc1 (centres undefined),8*,-11.9,-3.4,i,i,i
COc1ccc(-c2nnc(CSc3nc4ccccc4c(=O)n3CC(C)C)o2)cc1OC,i,-5.0,-0.86,-9.51*,i,i
CC(=O)OCC(=O)C12OC(C)(C)OC1CC1C3CC=C4CC(O)CCC4(C)C3CCC12C (centres undefined),x,x,x,i,x,x
Cc1ccccc1C(=O)NNC(=S)NC(=O)c1ccc(Cl)cc1Cl,15*,-15.2,1.44,i,i,i
CCOc1ccccc1NC(=O)c1cccc(NC(=O)C(C)C)c1,i,-16.8,-0.62,i,i,i
COc1ccc(CCC(=O)NCC(c2ccco2)N2CCc3ccccc32)cc1 (centres undefined),i,-11.2,-3.05,i,i,i
Fc1ccccc1-c1nc(NC2CCCC2)c2ccccc2n1,i,-13.2,1.05,i,6*,i
O=C(/C=C/c1cccc(Cl)c1)N1CCC(Cc2ccccc2)CC1,i,-9.5,-0.15,i,8*,i
COc1ccc(Nc2nc(-c3cccs3)nc3ccccc23)cc1S(=O)(=O)N1CCOCC1,i,-26.7,1.15,-11.3*,i,i
Cc1ccc(CN(C)C(=O)c2cc(COc3ccc(F)cc3Cl)on2)o1,i,1.1,-0.94,i,i,i
O=C(Nc1ccccn1)c1cc(-c2ccc(Cl)s2)nc2ccccc12,x,x,x,i,x,x
O=C1/C(=C/c2ccc([N+](=O)[O-])cc2)Oc2cc(O)ccc21,i,-6.5,0.28,i,6*,i
CCOC(=O)/C=C/C(=O)Nc1cccc([N+](=O)[O-])c1,i,-10.9,-6.22*,i,i,i
CC1CCN(CCOCCOc2ccc(Cl)cc2Br)CC1,i,-9.0,-2.82,i,6*,i
Cc1c(NC(=O)CN2C(=O)NC3(CCC(C)CC3)C2=O)c(=O)n(-c2ccccc2)n1C (centres undefined),i,1.9,-0.73,i,i,i
Cc1ccc(C(=O)CSc2nc(N)cc(=O)[nH]2)cc1,i,-9.3,-1.23,i,i,i
c1cncc(-c2nc(NCc3ccco3)c3ccccc3n2)c1,i,-15.7,2.3,i,i,i
COc1ccc(CCNC(=O)CC2SC(=NCc3ccccc3OC)NC2=O)cc1 (centres undefined),i,4.9*,0.72,i,i,i
COc1ccc(CC(=O)NC(C)c2nnc(SCC(=O)c3ccc(OC)cc3)n2C)cc1 (centres undefined),i,-12.7,0.43,i,i,i
CC(=O)C1CCC2C3CC=C4CC(SC(=N)N)CCC4(C)C3CCC12C (centres undefined),x,x,x,-9.18*,x,x
